# High-throughput results: PubChem, Broad Institute
# Shown are actives, neighbours in structure and some others; about 2.4% of the full set was active somewhere.
# ARNT-TACC3 inh: disrupts binding between human ARNT and TACC3 | AlphaScreen His-ARNT PAS-B/GST-TACC3 binding, luminescence; TACC3 fragment carries E629A point mutation | inhibition, % at 9.99 µM | 0.66% of 390,000 active;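 active means mean inhibition of replicates at least 50% and at least half of replicates each reaching 50%; inconclusive means half or more replicates reach 50% but mean below 50%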
# CASP6 VEID inh: blocks human caspase-6 cleavage activity; P55212; 0.53% of 350,000 active; purified caspase-6, Z-VEID-R110 cleavage fluorescence; inhibition, % at 12.5 µM;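 active means mean inhibition across replicates at least about 35%, with every replicate also reaching that limit, limit read from the data; inconclusive means only one of the two criteria met; inactive means neither criterion met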
# Target sequence (P55212 24-179 limits assumed): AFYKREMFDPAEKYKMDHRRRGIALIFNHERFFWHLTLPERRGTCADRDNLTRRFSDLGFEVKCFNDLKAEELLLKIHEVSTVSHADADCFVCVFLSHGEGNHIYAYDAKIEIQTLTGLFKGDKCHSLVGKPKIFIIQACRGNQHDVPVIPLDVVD
# Target sequence (P55212 194-293 limits assumed): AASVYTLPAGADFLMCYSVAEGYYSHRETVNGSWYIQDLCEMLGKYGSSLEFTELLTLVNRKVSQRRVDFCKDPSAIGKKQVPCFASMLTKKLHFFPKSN
# Ecoli rRNA inh: inhibitors of bacterial rRNA selective over humanized ribosomes; E. coli WT GFP vs humanized-ribosome RFP mutants, fluorescence, 24 h; active compounds read low; DMSO median 0, no signal -100; GFP signal change (wild-type ribosome), % (concentration not given with the values); 1.6% of 350,000 active;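 active means significant combined selectivity score with lowered wild-type GFP, culture density cut under 30%, mutant RFP and density less affected; inactive means any of these conditions unmet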
# S100A4 inh HTS: blocks human S100A4 binding to myosin IIA peptide; P26447; S100A4/TAMRA-MyoIIA peptide fluorescence polarization; inhibition, % at 10.7 µM; 0.14% of 360,000 active; AID 652163;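 active means mean inhibition of at least 70% across replicates, with every replicate also reaching that level; inconclusive means mean inhibition reaches 70% but some replicates fall short; inactive means mean inhibition below 70%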
# Target sequence (P26447 whole entry, looked up): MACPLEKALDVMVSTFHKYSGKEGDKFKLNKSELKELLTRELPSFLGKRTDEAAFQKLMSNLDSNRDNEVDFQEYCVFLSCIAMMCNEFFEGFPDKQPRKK
#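 Test system: S100A4 monomer protein. Medium: HEPES buffer with Ca2+, pH 7.2. Reagent: fluorescent myosin IIA peptide, 5 nM. Compound dosing: single-point compound testing. Timing: 5 min between mix addition and reading. Benchmarks: DMSO neutral and TFP positive wells.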
# ERAP1 inh: ERAP1 (human) enzyme inhibition. Q9NZ08. 0.15% of 340,000 active. recombinant ERAP1, Leu-AMC fluorescence, 60 min. AID 652197. inhibition, % at 10.7 µM;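 active means mean replicate inhibition of at least 30%, or all replicates individually reaching that 30% level; inactive means mean below 30% and not every replicate reaching it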
# PGC1a acetyl inh: lowers PGC1a acetylation signal in U2OS cells. AlphaScreen anti-acetyl-lysine; with virally co-expressed GCN5 acetyltransferase. inhibition, % at 15.6 µM. 0.17% of 350,000 active. AID 651687;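 active means every replicate shows inhibition of at least 40%; inconclusive means mean inhibition at least 40% but some replicate below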
# A number is an active result; . = inactive; ? = inconclusive; / = no result given; + = active, no number.
SMILES,ARNT-TACC3 inh,CASP6 VEID inh,Ecoli rRNA inh,S100A4 inh HTS,ERAP1 inh,PGC1a acetyl inh
COc1ccc(OC)c(C(=O)Nc2c(O)ccc3ccccc23)c1,.,.,/,.,/,/
Cc1noc(C)c1NC(=O)N(C)C[C@H]1Oc2c(NC(=O)NC3CCCCC3)cccc2C(=O)N([C@H](C)CO)C[C@H]1C,.,.,.,.,.,.
C[C@@H]1CCCCO[C@@H](CN(C)C(=O)c2ccncc2)[C@H](C)CN([C@H](C)CO)C(=O)c2cc(N(C)C)ccc2O1,.,.,.,.,.,.
COc1cc(/C=C2\C(=N)N3N=C(S(C)(=O)=O)SC3=NC2=O)ccc1OCCOc1ccccc1C,.,39.6,.,.,.,.
COc1cc(-c2nc3ccccc3s2)ccc1O,.,/,/,/,/,.
Cc1ccc(NC(=S)N(C)N)cc1Cl,.,.,-25,.,.,.
Cc1cccc(/C=N/n2c(-c3cc(-c4ccccc4)n[nH]3)n[nH]c2=S)c1,.,.,.,.,.,/
O=C(CC1CC1)N[C@H]1CC[C@H](CCNS(=O)(=O)c2ccc(Cl)cc2)O[C@H]1CO,.,.,.,.,.,53
COC(=O)c1ccc(NC(=S)NN2CCCCC2c2cccnc2)cc1 (stereo not drawn),.,.,-27,.,.,.
CCN(C(=O)COC(=O)/C=C/c1ccc(F)cc1)C1CCCCC1,.,.,.,.,.,.
O=C(CN1CCOCC1)Nc1ccccc1Sc1ccccc1,.,.,.,.,.,.
O=C(Nc1cccc(Cl)c1)c1cccc(Oc2ccc([N+](=O)[O-])cc2Cl)c1,.,.,.,.,.,/
Cc1ccc(-c2cc(C(=O)NNC(=O)c3csc(N4CCOCC4)n3)c3ccccc3n2)cc1,/,.,-18.9,.,.,.
Cc1ccccc1S(=O)(=O)N1CCCCN2[C@H](CO)[C@@H](c3ccc(-c4ccccc4)cc3)[C@@H]2C1,.,.,/,.,.,.
O=C(Nc1ccc(Nc2ccccc2)cc1)c1ccc(Cl)cc1[N+](=O)[O-],/,.,-27.4,.,.,.
C=C1C(=O)[C@]23C[C@H]1CC[C@H]2[C@]1(C)[C@@H](OC(C)=O)CC[C@@](C)(C(=O)OC)[C@H]1C[C@@H]3OC(C)=O,/,.,.,.,.,94.0
CCOC(=O)Cn1c(=O)oc2cc(S(=O)(=O)N(C)c3cccc(C)c3)ccc21,.,.,-22,.,.,.
CC(C)(C)c1nnc(N/N=C/c2ccccc2O)n(N)c1=O,60,/,/,/,/,.
Cc1ccc(C(=O)OCc2nc3ccsc3c(=O)[nH]2)o1,.,.,.,.,.,/
CNC1=C(N(C(C)=O)c2ccc(Br)cc2)C(=O)c2ccccc2C1=O,45.8,/,/,/,/,/
CN(C)c1ccc(C(=S)NC2CCCCC2)cc1,/,.,.,.,.,/
CCOc1cc(/C=C(/C#N)c2nc3ccccc3[nH]2)ccc1OCc1ccc(C(=O)O)o1,59,/,/,/,/,.
COc1ccc(NC(=O)N[C@@H]2CC[C@H](CCn3cc(-c4ccccc4F)nn3)O[C@H]2CO)cc1,.,.,.,.,.,62
O=C(NC(c1ccccc1)c1ccccc1)c1cccc(S(=O)(=O)NCc2ccccc2)c1,+,.,/,.,.,/
COC1=CC(=O)C(C2CC(=O)c3c(O)cc(O)cc3O2)=CC1=O (stereo not drawn),.,44.3,.,.,.,/
SMILES,ARNT-TACC3 inh,CASP6 VEID inh,Ecoli rRNA inh,S100A4 inh HTS,ERAP1 inh,PGC1a acetyl inh
O=C(COc1cccc2ccccc12)NNC(=O)Nc1ccccc1,.,.,-33,.,.,.
C(=C\c1ccccc1)/C=N/N1CCN(Cc2ccccc2)CC1,.,.,-25.1,.,.,.
S=C(NN=Cc1ccccn1)N(Cc1ccccn1)Cc1ccccn1,58.7,.,.,.,.,.
CC(NC(=O)COC(=O)C1CCN(c2ccc(C(F)(F)F)cn2)CC1)c1ccc(Br)cc1 (stereo not drawn),.,.,-24,.,.,.
O=C(C[C@@H]1C=C[C@@H](NC(=O)Cc2ccccn2)[C@@H](CO)O1)NCCc1ccncc1,.,.,.,.,.,.
C/C(=N\NC(=O)c1cc(O)ccc1O)c1cccc(NC(=O)c2ccc(Cl)cc2)c1,.,53,-26,.,.,/
O=C(NCC1CCCO1)C(=O)N/N=C/c1cc(Cl)ccc1O (stereo not drawn),46,.,.,.,.,.
CO[C@H]1CN(C)C(=O)c2ccc(NC(=O)c3ccc(F)cc3)cc2OC[C@@H](C)N(C)C[C@@H]1C,.,.,.,.,.,.
C/C(=N\NC(=O)c1ccccc1)c1cc2cc([N+](=O)[O-])ccc2oc1=O,77,/,/,/,/,/
Cc1ccc(S(=O)(=O)Nc2ccc3c(c2)C(=O)N([C@@H](C)CO)C[C@@H](C)[C@H](CN(C)Cc2ccc4c(c2)OCO4)O3)cc1,.,.,.,.,.,.
Cc1nc2ccccn2c1C(=O)CSc1ccccc1,.,.,-36.8,.,.,.
CC1(Cc2cccc(F)c2)C(=O)Nc2ccc(-c3cccnc3)cc21 (stereo not drawn),/,.,.,.,.,.
Cc1cc(C)n(CCC(=O)N/N=C/c2ccc(Br)c([N+](=O)[O-])c2)n1,.,.,-15.3,.,.,/
Cc1cc(=O)[nH]c(SCC(=O)c2ccc(O)c(O)c2)n1,.,36,.,.,.,/
COc1ccc2c3c(n(C)c2c1)[C@@H](CO)N(C(=O)Nc1ccc(F)cc1)CC31CCN(Cc2ccccc2F)CC1,/,.,.,.,.,.
CCN(CC)c1ccc(NC(=O)CSc2nc(C)cc(=O)[nH]2)cc1,.,.,-14,.,.,.
CN(C)CC(=O)Nc1ccc2c(c1)[C@H]1C[C@H](CC(=O)NCCN3CCCCC3)O[C@@H](CO)[C@H]1O2,.,.,.,.,.,.
O=C(O)Cc1c[nH]c2ccccc12,.,.,/,.,/,.
COc1ccc(-c2noc(CSc3nnc(-c4ccccc4)n3C)n2)cc1,.,.,-22,.,.,.
O=C(O)CCc1ccc(-c2cccs2)n1NC(=O)c1ccccc1Br,.,/,/,/,/,.
C[C@@H]1CN([C@H](C)CO)C(=O)Cc2cc(NS(=O)(=O)c3cccs3)ccc2O[C@@H]1CN(C)CC1CC1,.,.,.,.,.,.
CCOc1cc(C(c2c(C)[nH][nH]c2=O)c2c(C)[nH][nH]c2=O)cc([N+](=O)[O-])c1O,+,.,.,.,.,.
COCC(=O)N[C@H]1C=C[C@H](CC(=O)NCc2ccccc2OC)O[C@@H]1CO,.,.,.,.,.,.
CC(=O)Nc1nc2ccc(C(=O)NCCOC(=O)C3CCCCC3)cc2s1,.,.,.,.,.,/
Cc1[nH]nc2c1C(c1ccc(Br)cc1)N(Cc1ccccc1)C2=O (stereo not drawn),/,.,-25.4,.,.,/
COc1ccc(C)cc1NCc1cc(=O)oc2cc(-c3ccccc3)c(O)cc12,.,/,/,/,/,/
CC1=C(C(=O)O)N2C(=O)C(NC(=O)c3ccccc3Cl)C2SC1 (stereo not drawn),.,.,.,.,.,/
